Laboratory results as given in publication PMC11041979 (International Journal of Nanomedicine, 2024).
Converted amounts (≈) assume the structure as drawn.

Columns and labels:
Water solubility assay = type: physicochemical
Outline: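 Saturated aqueous test-compound solutions were sonicated, centrifuged and diluted 10–500-fold. Carbon dots (3 mg/mL stock) were diluted to 10 levels, 1500–3.12 μg/mL. Samples were centrifuged at 10000 rpm for 10 min and filtered through 0.22 µm. HPLC used a C18 column at 30°C with 0.4% acetic acid water–acetonitrile 85:15 at 1.0 mL/min and detection at 318 nm. Calibration followed Chinese Pharmacopoeia methods.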

[1] = Pharmacokinetics of MA in rats after oral gavage; type: in vivo, Sprague-Dawley rats
Outline: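 Male Sprague-Dawley rats (200 ± 20 g), acclimatised 1 week, fasted 12 h with free water. Test compound given by gavage at 20 mg/kg (2 mg/mL) as an aqueous suspension or as a saturated suspension in carbon-dot solution (stirred 20 min). Orbital blood drawn 5–1440 min into heparin. Plasma protein-precipitated with acetonitrile:acetic acid 9:1, isomangiferin internal standard, UHPLC-MS/MS. Mean ± SD.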

[2] = literature value; cited from earlier work
[3] = Sprague-Dawley, rat, plasma, po, 20 mg/kg

O=c1c2cc(O)c(O)cc2oc2cc(O)c([C@@H]3O[C@H](CO)[C@@H](O)[C@H](O)[C@H]3O)c(O)c12 [MA, Mangiferin]
solubility of MA in water with MC-CDs (Water solubility assay; aqueous MC-CDs solution, MC-CDs concentration exceeding 100 μg/mL): increases significantly | solubility (Water solubility assay; water, thermodynamic from solid): 115 µg/mL (≈ 273 µM) | maximum concentration ([1]; MA, oral, preliminary rat pharmacokinetics): 200 ng | AUC(0-t) [1, 3]: 1.52 ± 2.64 ng·h/mL | Cmax [1, 3]: 0.201 ± 0.0314 ng/mL | Tmax [1, 3]: 4 ± 1.42 h | half-life [1, 3]: 3.27 ± 2.18 h | Tmax after oral administration [2]: about 267.49 ± 108.29 min
